Positions count from the first letter of the chain named. “Also recorded” adds a separate entry of the source.
Key:
[1] = target: T1, WT-Parkin (substrate His-Miro1 186-591) (Homo sapiens, UniProt O60260); assay: Miro1 ubiquitination assay by Western blot; assay type: biochemical; conditions: His-Miro1 (186-591) substrate
T1 sequence (O60260 1-465): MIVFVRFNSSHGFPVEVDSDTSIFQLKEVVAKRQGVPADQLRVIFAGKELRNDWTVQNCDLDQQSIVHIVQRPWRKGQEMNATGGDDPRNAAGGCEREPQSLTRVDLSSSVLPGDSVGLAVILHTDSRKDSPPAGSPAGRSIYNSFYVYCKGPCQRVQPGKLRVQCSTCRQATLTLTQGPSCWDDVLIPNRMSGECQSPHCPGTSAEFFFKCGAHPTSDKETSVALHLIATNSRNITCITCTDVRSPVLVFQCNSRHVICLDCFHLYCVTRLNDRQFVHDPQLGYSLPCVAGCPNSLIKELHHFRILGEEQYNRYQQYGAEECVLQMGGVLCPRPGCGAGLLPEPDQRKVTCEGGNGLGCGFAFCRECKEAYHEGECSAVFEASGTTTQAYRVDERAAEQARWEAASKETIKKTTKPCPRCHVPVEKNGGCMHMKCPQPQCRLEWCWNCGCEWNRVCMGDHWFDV
Procedure, shortened: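 Run as the TR-FRET reaction with untagged WT-Parkin. Test compound was pre-incubated 30 min with E1, E2, Parkin and His-Miro1 186-591 (250 nM final); the 2X mix held 40 nM E1, 800 nM E2 and 100 nM Parkin. After 20 min the reaction was stopped in SDS sample buffer, then run on 4–12% bis-tris SDS-PAGE, PVDF transfer and IR-dye secondary imaging.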

WT-Parkin [2] = target: T2, WT-Parkin (Homo sapiens, UniProt O60260); assay: Parkin autoubiquitination by Western blot; assay type: biochemical; conditions: 5 min reaction at 37°C
T2 sequence (O60260 1-465): T1 sequence (O60260 1-465)
Procedure, shortened: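 Untagged WT-Parkin was pre-incubated 30 min at 37°C with E1, E2 and test compound; the 2X mix held 40 nM E1, 800 nM E2 and 100 nM Parkin. Then 2X substrate mix was added (760 nM fluorescein-Ub, 50 μM ubiquitin, 10 μM pUb, 2 mM ATP) in HEPES pH 7.4 buffer with 1% DMSO, in 40 μL. Stopped after 5 min with SDS sample buffer; polyubiquitin smears were read by Western blot.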

[3] = target: T3, N-terminally tagged WT-Parkin (Homo sapiens, UniProt O60260); assay: In vitro ubiquitin vinyl sulfone; assay type: biochemical; conditions: 3 μM pUb, 2 h; for Ub-VS charging of WT-Parkin: no E1, E2 or ATP
T3 sequence (O60260 1-465): T1 sequence (O60260 1-465)
Procedure, shortened: (§1)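 Tagged Parkin (WT or W403A), 2 μM, incubated with 10 μM Ub-VS and 3 μM pUb. Test compound at 0, 0.09, 0.27, 0.8, 2.5, 7.4, 22.2, 66.7 and 200 μM. Buffer: 50 mM HEPES, 150 mM NaCl, 1 mM TCEP, pH 8.0. Final DMSO 2% (v/v).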

[4] = target: T4, N-terminally tagged W403A-Parkin (Homo sapiens, UniProt O60260, W403A); assay: In vitro ubiquitin vinyl sulfone; assay type: biochemical; conditions: 3 μM pUb, 1 h
T4 sequence (O60260 1-465 W403A): T1 sequence (O60260 1-465) with W403A
Procedure, shortened: as §1

WT-Parkin [5] = target: T2, WT-Parkin; assay: Parkin catalytic poly-auto-Ub TR-FRET assay; assay type: biochemical; conditions: WT-Parkin with pUb
[6] = target: Human MDR1 efflux transporter (MDCK-MDR1 cells) (Homo sapiens, UniProt P08183); assay: MDCK-MDR1 bidirectional permeability / efflux; assay type: in vitro ADME; conditions: average of inward and outward permeability
Procedure, shortened: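 MDCK-MDR1 cells were seeded at 0.28×10^6 cells/mL on the apical side of transwell inserts and grown 7 days, with two media changes. Monolayers were rinsed in HBSS/1% HEPES pH 7.4. 1 μM test compound was added to the donor side (A>B and B>A); receivers held buffer with 1% BSA. Plates were shaken 2 h at 37°C. Donor was sampled at 0 and 120 min, receiver at 2 h, and quenched with acetonitrile plus internal standard for LC-MS/MS. Post-assay TEER had to exceed 430 ohm∗cm2. Papp = (dQ/dt)(1/C0)(1/A); ER = Papp B>A / Papp A>B.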

[7] = target: N-terminally tagged W403A-Parkin (UniProt O60260)
[8] = tested on: GFP-Parkin expressing HeLa cells; assay: Parkin translocation assay; assay type: cell-based
Procedure, shortened: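 HeLa cells stably expressing GFP-Parkin (lentiviral, blasticidin-selected, FACS-sorted for matched GFP) were seeded at 1.6×10^4 cells/well and recovered 24 h. Nuclei were Hoechst-stained 30 min. Cells were pre-treated 1 h with test compound, then given 20 μM CCCP. Live imaging every 10 min for 3 h at 20x, 37°C, 5% CO2, with 9 fields in each of 4 replicate wells.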

pParkin = target: T5, pParkin (Homo sapiens, UniProt O60260); assay: TR-FRET autoubiquitination assay with phospho-Parkin without pUb; assay type: biochemical; conditions: TR-FRET ratio, no pUb
T5 sequence (O60260 1-465): T1 sequence (O60260 1-465)

[9] = tested on: SH-SY5Y cells expressing the MitoQC construct; assay: MitoQC mitophagy assay; assay type: cell-based; conditions: 1 h pre-incubation, Antimycin + Oligomycin
Procedure, shortened: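 SH-SY5Y cells carrying MitoQC were seeded at 1.6×10^4 cells/well on attachment factor and recovered 72 h. Cells were pre-treated 1 h with test compound, then given 5 μM Antimycin + 10 μM Oligomycin or DMSO for 8 h unless stated otherwise. Fixed in 2% PFA on ice 30 min, DAPI-stained, and imaged at 64x (25 fields, 4 replicate wells). mCherry puncta (mitolysosomes) were counted.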

[10] = target: T6, N-terminally tagged C431S-Parkin (Homo sapiens, UniProt O60260, C431S); assay: In vitro ubiquitin vinyl sulfone; assay type: biochemical; conditions: 200 μM compound, range of pUb concentrations
T6 sequence (O60260 1-465 C431S): T1 sequence (O60260 1-465) with C431S

Human MDR1 efflux transporter (MDCK-MDR1 cells), sequence (P08183 whole entry): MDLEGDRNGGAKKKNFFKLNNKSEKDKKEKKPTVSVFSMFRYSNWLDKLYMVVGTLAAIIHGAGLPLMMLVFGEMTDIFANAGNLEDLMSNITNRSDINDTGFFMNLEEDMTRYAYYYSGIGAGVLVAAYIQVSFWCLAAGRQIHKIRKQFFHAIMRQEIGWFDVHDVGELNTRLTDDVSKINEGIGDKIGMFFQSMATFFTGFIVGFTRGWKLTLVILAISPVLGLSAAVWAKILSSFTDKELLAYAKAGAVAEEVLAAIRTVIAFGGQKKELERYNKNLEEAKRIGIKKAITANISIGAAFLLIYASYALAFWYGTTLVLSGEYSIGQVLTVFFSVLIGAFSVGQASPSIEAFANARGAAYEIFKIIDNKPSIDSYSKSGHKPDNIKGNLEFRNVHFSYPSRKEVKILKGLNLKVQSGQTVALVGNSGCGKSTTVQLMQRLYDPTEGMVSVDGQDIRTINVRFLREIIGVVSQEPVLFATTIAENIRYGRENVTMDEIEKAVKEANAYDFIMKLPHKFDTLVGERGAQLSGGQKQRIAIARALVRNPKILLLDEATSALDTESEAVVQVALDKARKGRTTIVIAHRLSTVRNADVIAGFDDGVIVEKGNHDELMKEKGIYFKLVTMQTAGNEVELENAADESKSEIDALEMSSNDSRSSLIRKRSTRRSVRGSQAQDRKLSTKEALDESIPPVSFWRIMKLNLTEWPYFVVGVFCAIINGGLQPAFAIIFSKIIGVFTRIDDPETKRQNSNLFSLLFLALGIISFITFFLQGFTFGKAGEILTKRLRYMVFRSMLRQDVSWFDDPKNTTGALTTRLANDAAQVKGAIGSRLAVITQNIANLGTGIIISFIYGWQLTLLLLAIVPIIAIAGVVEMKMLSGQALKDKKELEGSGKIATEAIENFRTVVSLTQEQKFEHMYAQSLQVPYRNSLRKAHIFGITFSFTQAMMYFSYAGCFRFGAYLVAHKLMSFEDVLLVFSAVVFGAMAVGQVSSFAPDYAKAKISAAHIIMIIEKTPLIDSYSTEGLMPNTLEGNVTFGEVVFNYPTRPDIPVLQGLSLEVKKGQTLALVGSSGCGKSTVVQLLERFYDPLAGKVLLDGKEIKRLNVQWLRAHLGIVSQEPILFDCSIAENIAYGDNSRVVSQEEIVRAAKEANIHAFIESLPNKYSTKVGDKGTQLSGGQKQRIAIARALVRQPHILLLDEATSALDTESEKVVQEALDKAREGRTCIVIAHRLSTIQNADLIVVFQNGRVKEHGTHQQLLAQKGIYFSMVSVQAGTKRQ

| Miro1 ubiquitination by Western blot [1] | Ub-VS charging of WT-Parkin [3] | activity in TR-FRET autoubiquitination assay (WT-Parkin [5]) | MDR1-MDCK avg (average of Papp AB/BA) [6] | EC50 of pUb for Ub-VS charging of W403A-Parkin (gel shift), without BIO-2007817 [7] | concentration above which maximal efficacy is approached in Ub-VS charging ([3]; WT-Parkin) | Compound | Parkin autoubiquitination by Western blot (WT-Parkin [2]) | Ub-VS charging of W403A-Parkin [4] | effect on Parkin translocation rate in the presence of valspodar ([8]; HeLa cells with and without valspodar (MDR1 inhibitor)) | effect on rate of Parkin translocation to mitochondria ([8]; eGFP-WT-Parkin HeLa, 1 h pretreatment, then CCCP) | activation of phospho-Parkin in the absence of pUb (pParkin) | effect on mitophagy, MitoQC [9] | Ub-VS charging of C431S-Parkin [10] |
| --- | --- | --- | --- | --- | --- | --- | --- | --- | --- | --- | --- | --- | --- |
| reduced ability | to a lesser extent | – | – | – | – | CO[C@@H](C(=O)N1Cc2c(-c3ccc(C(=O)N4CCCc5ccccc54)cc3)cnn2C[C@H]1C(C)C)c1cnn(C)c1 (single isomer, unassigned) [BIO-2007818] | reduced ability to induce Parkin autoubiquitination | to a lesser extent | – | – | – | – | – |
| inactive | no significant activity | inactive | 4.4 ×10⁻⁶ cm/s | – | – | Cc1n[nH]c(CC(=O)N2Cc3c(-c4ccc(C(=O)N5CCCc6ccccc65)cc4)cnn3C[C@H]2C)n1 [BIO-1984542, (R)-2-(3-methyl-1H-1,2,4-triazol-5-yl)-1-(6-methyl-3-(4-(1,2,3,4-tetrahydroquinoline-1-carbonyl)phenyl)-6,7-dihydropyrazolo[1,5-a]pyrazin-5(4H)-yl)ethan-1-one] | inactive | – | – | – | – | – | – |
| – | – | – | – | 5.4 μM | – | Phospho-ubiquitin (pUb): Human Recombinant pSer65-Ubiquitin (from UniProt P0CG48 1-76) (natural protein) | – | – | – | – | – | – | – |

| Compound | Miro1 ubiquitination by Western blot [1] | Ub-VS charging of WT-Parkin [3] | activity in TR-FRET autoubiquitination assay (WT-Parkin [5]) | MDR1-MDCK avg (average of Papp AB/BA) [6] | EC50 of pUb for Ub-VS charging of W403A-Parkin (gel shift), without BIO-2007817 [7] | concentration above which maximal efficacy is approached in Ub-VS charging ([3]; WT-Parkin) | Parkin autoubiquitination by Western blot (WT-Parkin [2]) | Ub-VS charging of W403A-Parkin [4] | effect on Parkin translocation rate in the presence of valspodar ([8]; HeLa cells with and without valspodar (MDR1 inhibitor)) | effect on rate of Parkin translocation to mitochondria ([8]; eGFP-WT-Parkin HeLa, 1 h pretreatment, then CCCP) | activation of phospho-Parkin in the absence of pUb (pParkin) | effect on mitophagy, MitoQC [9] | Ub-VS charging of C431S-Parkin [10] |
| --- | --- | --- | --- | --- | --- | --- | --- | --- | --- | --- | --- | --- | --- |
| CO[C@H](C(=O)N1Cc2c(-c3ccc(C(=O)N4CCCc5ccccc54)cc3)cnn2C[C@H]1C(C)C)c1cnn(C)c1 (single isomer, unassigned) [BIO-2007817] | able to induce the appearance of monoubiquitinated forms of Miro1 | induced the appearance of slower-migrating Parkin species in a concentration-dependent manner | – | 19.8 ×10⁻⁶ cm/s | – | above 20 μM | stimulated Parkin autoubiquitination as measured by Western blots in a concentration-dependent manner | further stimulated exposure of the active-site C431 | No change in Parkin translocation rate | did not significantly change the rate of translocation of Parkin; also recorded: not able to promote Parkin translocation to depolarized mitochondria in HeLa cells | can act as an agonist for activated phospho-Parkin even in the absence of pUb | nor promote mitophagy in MitoQC SH-SY5Y cell lines | not responsive; also recorded: no activity |
